Test results published in ChEMBL document CHEMBL4024708, “Recent synthetic and medicinal perspectives of dihydropyrimidinones: A review” (Eur J Med Chem, 2017).
Converted amounts (≈) assume the structure as drawn. One block for each compound: values may come before it.

How the values were obtained:
Klebsiella pneumoniae = experiment: Antibacterial activity against Klebsiella pneumoniae MTCC 7028 by spectrophotometric method; format: functional
Procedure, shortened: (§1)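 Serial broth dilution, 200 to 15.625 μg/mL, in nutrient broth, sonicated 10 min. Inoculum gave a starting density of 10^3–10^4 CFU/mL. Flasks were shaken at 200 rpm and 37 °C, and growth followed by the rise in absorbance at 600 nm. MIC is the lowest concentration inhibiting the organism. Controls: compound without inoculum, and inoculum without compound.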

Rattus norvegicus = experiment: Anti-inflammatory activity in rat assessed as inhibition of carrageenan-induced hind paw edema at 10 mg/kg, po pretreated for 1 hr followed by carrageenan challenge measured after 3 hrs by plethysmometer relative to control; format: functional
Procedure, shortened: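 Albino rats; carrageenan-induced paw edema test after Winter et al., with diclofenac sodium as reference standard. Percentage reduction in inflammation recorded 3 h after carrageenan, relative to carrageenan-only animals.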

Staphylococcus aureus = experiment: Antibacterial activity against Staphylococcus aureus MTCC 3160 by spectrophotometric method; format: functional; procedure, shortened: as §1
Pseudomonas aeruginosa = experiment: Antibacterial activity against Pseudomonas aeruginosa MTCC 2581 by spectrophotometric method; format: functional; procedure, shortened: as §1
Mus musculus [1] = experiment: Anticonvulsant activity in ip dosed maximal electroshock induced seizure mouse model assessed as suppression of hind limb tonic extension measured at 0.5 hrs post dose; format: functional; conditions: read-out: MED
Procedure, shortened: (§2)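 Albino mice given the compound ip, suspended in 0.5% methyl cellulose–water, at 30, 100 and 300 mg/kg. Maximal electroshock by corneal electrodes: 50 mA, 60 Hz, 0.2 s. Abolition of hind limb tonic extension scored as protection. Value is the minimum dose active in half or more of the mice.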

Mus musculus [2] = experiment: Anticonvulsant activity in ip dosed maximal electroshock induced seizure mouse model assessed as suppression of hind limb tonic extension measured at 4 hrs post dose; format: functional; conditions: read-out: MED; procedure, shortened: as §2
[3] = target: T1, Alpha-1A adrenergic receptor (Homo sapiens, UniProt P35348); experiment: Displacement of [125I]L-762,459 from recombinant human alpha1a adrenergic receptor expressed in mammalian cells measured after 1 hr; format: cell-based
T1 sequence (P35348 whole entry): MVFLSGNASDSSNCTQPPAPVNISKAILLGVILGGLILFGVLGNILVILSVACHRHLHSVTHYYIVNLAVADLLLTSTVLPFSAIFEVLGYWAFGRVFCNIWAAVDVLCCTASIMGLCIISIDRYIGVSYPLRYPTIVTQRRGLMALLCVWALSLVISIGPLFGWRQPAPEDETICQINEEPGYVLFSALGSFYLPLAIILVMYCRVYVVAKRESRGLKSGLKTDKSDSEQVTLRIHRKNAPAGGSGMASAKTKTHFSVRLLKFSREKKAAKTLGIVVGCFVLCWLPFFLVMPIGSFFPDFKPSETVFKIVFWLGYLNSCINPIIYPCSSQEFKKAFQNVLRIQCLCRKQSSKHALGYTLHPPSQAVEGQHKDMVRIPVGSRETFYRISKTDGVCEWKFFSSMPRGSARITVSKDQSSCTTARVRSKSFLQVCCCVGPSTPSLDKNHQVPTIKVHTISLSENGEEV

[4] = Half-life in Beagle dog at 0.5 mg/kg, iv by LC-MS analysis; format: ADME, organism-based, Canis lupus familiaris; conditions: in vivo
Escherichia coli = experiment: Antibacterial activity against Escherichia coli MTCC 443 by spectrophotometric method; format: functional; procedure, shortened: as §1
[5] = Antioxidant activity assessed as DPPH free radical scavenging activity at 100 ppm after 30 mins in dark by spectrophotometric method relative to control; format: functional
Procedure, shortened: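 DPPH (1,1-diphenyl-2-picrylhydrazyl) radical scavenging assay. The change in absorbance was read at 517 nm on a spectrophotometer. Activity is given as percent inhibition of the DPPH radical, calculated as (absorbance of control − absorbance of sample)/absorbance of control × 100.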

[6] = Antioxidant activity assessed as cupric ion reducing activity by measuring increase in absorbance at 100 ppm by CUPRAC assay; format: functional
Procedure, shortened: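 CUPRAC assay. Sample solution was mixed with distilled water, at a pH close to 7. Reduction of Cu(II) to Cu(I) was followed as the increase in absorbance at 450 nm of the reaction mixture.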

MIC (Klebsiella pneumoniae): 31.2 to 62.5 µg/mL (≈ 114 to 227 µM)
SMILES: CC(=O)C1=C(C)NC(=O)NC1c1ccc([N+](=O)[O-])cc1 (stereo not drawn)

SMILES: O=C(O)CC1=C(c2ccccc2)N=C(S)NC1c1cccs1 (stereo not drawn)
inhibition in vivo at 10 mg/kg (Rattus norvegicus): 21%

SMILES: COc1ccc(C2NC(=S)NC(c3ccc(C)cc3)=C2CC(=O)O)cc1 (stereo not drawn)
inhibition in vivo at 10 mg/kg (Rattus norvegicus): 33%

MIC (Staphylococcus aureus): 62.5 to 125 µg/mL (≈ 256 to 512 µM)
MIC (Pseudomonas aeruginosa): 15.6 to 31.2 µg/mL (≈ 63.9 to 128 µM)
SMILES: CCC(=O)C1=C(C)NC(=O)NC1c1ccccc1 (stereo not drawn)

MIC (Staphylococcus aureus): 250 µg/mL (≈ 1110 µM)
MIC (Pseudomonas aeruginosa; read-out: MIC): 250 µg/mL (≈ 1110 µM)
SMILES: CCCCC1NC(=O)NC(C)=C1C(=O)CC (stereo not drawn)

SMILES: Cc1ccc(C2=C(CC(=O)O)C(c3cccs3)NC(S)=N2)cc1 (stereo not drawn)
inhibition in vivo at 10 mg/kg (Rattus norvegicus): 10%

SMILES: O=C(O)CC1=C(c2ccc(Cl)cc2)NC(=S)NC1c1cccs1 (stereo not drawn)
inhibition in vivo at 10 mg/kg (Rattus norvegicus): 16%

SMILES: O=C(O)CC1=C(c2ccc(Cl)cc2)N=C(S)NC1c1ccc(Cl)cc1 (stereo not drawn)
inhibition in vivo at 10 mg/kg (Rattus norvegicus): 25%

SMILES: SC1=NC(n2nc(-c3ccccc3)nc2-c2ccccc2)=CC(c2ccccc2Cl)N1 (stereo not drawn)
minimal effective dose (Mus musculus [1]): 30 mg/kg
minimal effective dose (Mus musculus [2]): 300 mg/kg

Ki [3]: 0.14 nM
SMILES: CC1=C(C(=O)NCCCN2CCC(c3ccc(F)cc3)CC2)[C@@H](c2ccc(F)c(F)c2)N(C)C(=O)N1C

SMILES: CC1=C(C(=O)NCCCN2CCC(c3ccc(F)c(F)c3)CC2)[C@@H](c2ccc(F)c(F)c2)NC(=O)N1C
Ki [3]: 0.18 to 0.39 nM

SMILES: Cc1ccc(C2=C(CC(=O)O)C(c3ccccc3)NC(S)=N2)cc1 (stereo not drawn)
inhibition in vivo at 10 mg/kg (Rattus norvegicus): 28%

SMILES: O=C(O)CC1=C(c2ccc(Cl)cc2)N=C(S)NC1c1ccccc1 (stereo not drawn)
inhibition in vivo at 10 mg/kg (Rattus norvegicus): 20%

half-life [4]: 7 to 8 h
SMILES: COCC1=C(C(=O)NCCCN2CCC(c3ccc(F)cc3)CC2)[C@@H](c2ccc(F)c(F)c2)NC(=O)N1

SMILES: O=C(O)CC1=C(c2ccccc2)N=C(S)NC1c1ccccc1 (stereo not drawn)
inhibition in vivo at 10 mg/kg (Rattus norvegicus): 17%

SMILES: COc1ccc(C2C=C(n3cc(-c4ccccc4)nc3-c3ccccc3)N=C(S)N2)cc1 (stereo not drawn)
minimal effective dose (Mus musculus [1]): 100 mg/kg
minimal effective dose (Mus musculus [2]): 300 mg/kg

MIC (Escherichia coli): 15.6 to 31.2 µg/mL (≈ 67.7 to 135 µM)
MIC (Staphylococcus aureus): 62.5 to 125 µg/mL (≈ 271 to 543 µM)
MIC (Pseudomonas aeruginosa; read-out: MIC): 250 µg/mL (≈ 1090 µM)
SMILES: CC(=O)C1=C(C)NC(=O)NC1c1ccccc1 (stereo not drawn)
Activity [5]: 64.4%
absorbance [6]: 0.87

SMILES: COc1ccc(C2NC(S)=NC(c3ccccc3)=C2CC(=O)O)cc1 (stereo not drawn)
inhibition in vivo at 10 mg/kg (Rattus norvegicus): 32%

SMILES: SC1=NC(n2nc(-c3ccccc3)nc2-c2ccccc2)=CC(c2ccc(-c3ccco3)cc2)N1 (stereo not drawn)
minimal effective dose (Mus musculus [1]): 30 mg/kg
minimal effective dose (Mus musculus [2]): 300 mg/kg

MIC (Staphylococcus aureus): 250 µg/mL (≈ 911 µM)
MIC (Pseudomonas aeruginosa; read-out: MIC): 250 µg/mL (≈ 911 µM)
SMILES: CCC(=O)C1=C(C)NC(=O)NC1c1cccc(OC)c1 (stereo not drawn)

SMILES: Cc1ccc(C2=C(CC(=O)O)C(c3ccc(Cl)cc3)NC(S)=N2)cc1 (stereo not drawn)
inhibition in vivo at 10 mg/kg (Rattus norvegicus): 22%

SMILES: O=[N+]([O-])c1cccc(C2C=C(n3cc(-c4ccccc4)nc3-c3ccccc3)N=C(S)N2)c1 (stereo not drawn)
minimal effective dose (Mus musculus [1]): 30 mg/kg
minimal effective dose (Mus musculus [2]): 300 mg/kg
